One series deals with Pseudomonas aeruginosa. Kind of series: Antimicrobial activity against Pseudomonas aeruginosa ATCC 15442. Format: functional. Summed up:
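Pseudomonas grown 24 h in trypticase soy broth, diluted 1:50. Combined with diluted samples in 96-well plates, top final concentration 50 µg/mL (≤2.5% DMSO), 37 °C incubation. Growth read at 630 nm. MIC is the lowest tested concentration inhibiting 80% of growth versus controls; IC50 from concentration versus % growth graphs.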

The test system of series [1] is Staphylococcus aureus. Kind of series: Antimicrobial activity against Staphylococcus aureus ATCC 6538. Format: functional. Summed up: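 Staphylococcus aureus grown 24 h in Eugon broth, diluted 1:50 in broth, added to serially diluted samples in 96-well plates (highest final DMSO 2.5%), incubated at 37 °C. Growth measured at 630 nm versus controls. MIC is the lowest concentration inhibiting 80% of growth; IC50 (50% inhibition) comes from concentration versus % growth plots.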

A further series relates to Cryptococcus neoformans. Nature of the series: Antimicrobial activity against Cryptococcus neoformans ATCC 52657. Format: functional. The gist of the method: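 Grown in mycophil broth 72 h, hemocytometer-counted, diluted to 200,000 CFU/mL. Exposed to diluted samples in 96-well plates, maximum final 50 µg/mL (DMSO up to 2.5%), incubated 30 °C. A630 readout. MIC is the lowest concentration inhibiting 80% of growth versus controls; IC50 read from concentration versus % growth graphs.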

Series [2] is described as follows: Cytotoxicity against human KB cells assessed as cell growth inhibition after 48 hrs by neutral red dye based assay. It is filed as functional. Summed up: (§1)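 Cells kept in RPMI-1640 with 10% bovine serum and 60 µg/mL amikacin, 37 °C, 5% CO2. Seeded at 25,000 cells/well, left 24 h to adhere. Samples diluted in RPMI added, highest final concentration 10 µg/mL. Growth measured by neutral red uptake after 48 h exposure.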

Series [3] in a line: Cytotoxicity against African green monkey Vero cells assessed as cell growth inhibition at 10 ug/ml after 48 hrs by neutral red dye based assay. It is filed as toxicity. The settings on record: chlorocebus sabaeus. The gist of the method: as §1
A short description of series [4]: Cytotoxicity against human SKOV3 cells assessed as cell growth inhibition after 48 hrs by neutral red dye based assay. The settings on record: SK-OV-3, 48 h. Format: functional. Summed up: as §1
A short description of series [5]: Cytotoxicity against human SK-MEL cells assessed as cell growth inhibition after 48 hrs by neutral red dye based assay. It is filed as functional. The gist of the method: as §1
The subject of series [6] is Staphylococcus aureus. Kind of series: Antimicrobial activity against methicillin-resistant Staphylococcus aureus. It is filed as functional. Summed up:
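MRSA precultured 24 h, diluted 1:50 in broth, added to serially diluted samples in 96-well plates (highest final DMSO 2.5%), incubated at 37 °C. Growth measured as absorbance at 630 nm versus controls. MIC is the lowest concentration giving 80% inhibition; IC50 (50% inhibition) is read from concentration versus % growth plots.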

The next series has as its system Candida albicans. Kind of series: Antimicrobial activity against Candida albicans B311. It is filed as functional. Summed up:
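Cultured in Sabouraud dextrose broth 24 h, counted by hemocytometer, diluted to 10,000 CFU/mL. Added to serially diluted samples in 96-well plates, top final concentration 50 µg/mL (≤2.5% DMSO), incubated 37 °C. Growth by A630. MIC is the lowest concentration giving 80% inhibition against controls; IC50 from concentration versus % growth plots.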

For a further series, the target named is T1, DNA topoisomerase 1 (Homo sapiens, UniProt P11387).
T1 sequence (P11387 whole entry): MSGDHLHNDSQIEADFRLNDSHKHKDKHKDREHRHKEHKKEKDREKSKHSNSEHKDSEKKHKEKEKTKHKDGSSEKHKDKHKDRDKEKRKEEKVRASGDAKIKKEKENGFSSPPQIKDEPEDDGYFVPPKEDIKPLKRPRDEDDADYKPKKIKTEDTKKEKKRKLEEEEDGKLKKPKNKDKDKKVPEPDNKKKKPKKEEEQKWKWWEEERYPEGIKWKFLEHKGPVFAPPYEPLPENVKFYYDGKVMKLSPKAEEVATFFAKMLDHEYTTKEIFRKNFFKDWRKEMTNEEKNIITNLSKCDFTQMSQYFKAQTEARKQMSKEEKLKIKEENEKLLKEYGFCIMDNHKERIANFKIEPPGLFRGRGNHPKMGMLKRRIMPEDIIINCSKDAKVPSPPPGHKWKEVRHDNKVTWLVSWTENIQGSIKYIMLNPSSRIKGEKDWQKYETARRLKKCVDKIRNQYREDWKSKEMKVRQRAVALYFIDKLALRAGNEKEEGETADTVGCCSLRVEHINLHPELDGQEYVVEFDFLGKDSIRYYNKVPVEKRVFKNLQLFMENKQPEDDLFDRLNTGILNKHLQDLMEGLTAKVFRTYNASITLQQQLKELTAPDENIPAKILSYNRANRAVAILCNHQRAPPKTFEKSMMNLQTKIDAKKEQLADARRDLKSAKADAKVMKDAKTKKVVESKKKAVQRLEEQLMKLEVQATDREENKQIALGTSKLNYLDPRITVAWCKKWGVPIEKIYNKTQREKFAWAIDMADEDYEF
Kind of series: Inhibition of human DNA topoisomerase 1 using pHOT1 as substrate after 30 mins by agarose gel electrophoresis. The gist of the method:
(§2)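 Relaxation of supercoiled to relaxed DNA by TopoI measured with a commercial TopoI drug kit following kit protocol. IC50 calculated from dose-response curves of % inhibition versus concentration.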

The test system of the next series is Plasmodium falciparum. Nature of the series: Antimalarial activity against Plasmodium falciparum D6 infected in RBC after 48 hrs by lactate dehydrogenase assay. Format: functional. As to conditions: D6, 48 h. The gist of the method:
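Parasites grown in A+ human erythrocytes in RPMI 1640 with 10% A+ human serum, 25 mM HEPES, 27 mM bicarbonate, 60 µg/mL amikacin, 37 °C under 90% N2/5% O2/5% CO2. Infected cells exposed 48 h in microtiter wells, highest concentration 4.8 µg/mL. Growth read by Malstat reagent (parasite LDH) with nitro blue tetrazolium reduction, absorbance 630 nm.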

Series [7] in a line: Inhibition of Candida albicans DNA topoisomerase 1 using pHOT1 as substrate after 30 mins by agarose gel electrophoresis. The gist of the method: as §2
Series [8] can be described thus: Cytotoxicity against human BT549 cells assessed as cell growth inhibition after 48 hrs by neutral red dye based assay. It is filed as functional. As to conditions: BT-549, 48 h. The gist of the method: as §1
A short description of series [9]: Selectivity index, ratio of IC50 for human DNA topoisomerase 1 to IC50 for Candida albicans DNA topoisomerase 1.
For series [10], the system named is Mycobacterium intracellulare. Kind of series: Antimicrobial activity against Mycobacterium intracellulare ATCC 23068. It is filed as functional. Summed up:
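Mycobacterium grown 72 h in Middlebrook medium with OADC supplement, diluted 1:30 in broth. Incubated at 37 °C with diluted samples in 96-well plates, highest final 50 µg/mL, DMSO at most 2.5%. Absorbance at 630 nm. MIC = lowest concentration with 80% growth inhibition relative to controls; IC50 from concentration versus % growth plots.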

Molecules are shown by their SMILES. Some results are limits rather than exact numbers.

A word on the IC50: it is the concentration that gives 50% inhibition. What is called MIC80 is an inhibitory concentration at the 80% level, which refers to growth in some studies and to a panel of isolates in others. Consider `C[n+]1ccc2cc(-c3ccccc3)nc3c2c1-c1ccccc1-3.[I-]`, for which the IC50 in the series with Pseudomonas aeruginosa was 25 µg/mL; in the series on Staphylococcus aureus [1], 20 µg/mL; in the series on Cryptococcus neoformans it was 0.4 µg/mL; in series [2] it was 7 µg/mL; in [4], under 1.1 µg/mL; in [5], 9 µg/mL. Further, the IC50 in the series on Staphylococcus aureus [6] is 20 µg/mL; in the series with Candida albicans it was 0.32 µg/mL; on DNA topoisomerase 1, 28.4 µM; with Plasmodium falciparum, 0.46 µg/mL; in series [7], 35 µg/mL; in series [8], 6.2 µg/mL. The results for the MIC80 in the series with Cryptococcus neoformans and in the series on Candida albicans were 0.78 µg/mL and 0.39 µg/mL, respectively. For the same molecule, the Activity result in series [3] was “Non-Toxic”. For the same molecule, the Ratio IC50 in series [9] was found to be 2.92.
With `C[n+]1c2c3c(nc(-c4ccccc4)cc3c3ccccc31)-c1ccccc1-2.[I-]`, the IC50 is 4 µg/mL in the series on Pseudomonas aeruginosa; 4.5 µg/mL in the series with Staphylococcus aureus [1]; 0.23 µg/mL with Cryptococcus neoformans; over 10 µg/mL in series [2]; 4.5 µg/mL in [4]; 3.5 µg/mL in [5]. Moreover, the IC50 with Staphylococcus aureus [6] is 5 µg/mL; in the series on Candida albicans, 0.2 µg/mL; at DNA topoisomerase 1 it was 1.01 µM; in series [7] it was 0.375 µg/mL; in series [8] it was 7.5 µg/mL. Also, the MIC80 with Cryptococcus neoformans was found to be 0.78 µg/mL; in series [10], 50 µg/mL; in the series with Candida albicans it was 0.39 µg/mL. Besides, the Activity entry in series [3] is recorded as “Non-Toxic”. Also, the Ratio IC50 in series [9] worked out at 0.79.
For `[Br-].c1ccc2c(c1)-c1nccc3cc[n+](Cc4ccc5ccccc5c4)c-2c13`, the IC50 in the series on Pseudomonas aeruginosa was 30 µg/mL; with Staphylococcus aureus [1] it was 20 µg/mL; in the series with Cryptococcus neoformans it was 0.3 µg/mL; in [2], 6 µg/mL; in series [4], under 1.1 µg/mL; in [5], under 1.1 µg/mL. Also, the IC50 is 22 µg/mL in the series with Staphylococcus aureus [6]; 0.67 µg/mL with Candida albicans; 70.5 µM against DNA topoisomerase 1; 0.0195 µg/mL in the series with Plasmodium falciparum; 21 µg/mL in series [7]; over 10 µg/mL in series [8]. The MIC80 in the series with Cryptococcus neoformans came out at 0.39 µg/mL; in series [10], 50 µg/mL; in the series with Candida albicans, 0.78 µg/mL. Moreover, the Activity result in series [3] is given as “Non-Toxic”. In series [9], the Ratio IC50 turned out to be 0.7.
Regarding `CC[n+]1ccc2ccnc3c2c1-c1ccccc1-3.[I-]`, the IC50 is 40 µg/mL in the series with Staphylococcus aureus [1]; 13.3 µg/mL in the series on Cryptococcus neoformans; 35 µg/mL in the series on Candida albicans; 41.6 µM on DNA topoisomerase 1; 0.0475 µg/mL in the series on Plasmodium falciparum; 10 µg/mL in series [7]. In addition, the MIC80 turned out to be 25 µg/mL against Cryptococcus neoformans and 50 µg/mL against Candida albicans. For the same molecule, the Activity result in [3] is recorded as “Non-Toxic”. The Ratio IC50 in [9] worked out at 0.67.
With `COc1cc(C[n+]2ccc3ccnc4c3c2-c2ccccc2-4)cc(OC)c1.[Br-]`, the IC50 is 0.92 µg/mL with Cryptococcus neoformans; 7 µg/mL in series [2]; under 1.1 µg/mL in [4]; 2 µg/mL in series [5]; 9 µg/mL with Staphylococcus aureus [6]; 20 µg/mL in the series with Candida albicans. Moreover, the IC50 was 34.5 µM against DNA topoisomerase 1, 0.011 µg/mL in the series on Plasmodium falciparum, 12.5 µg/mL in series [7] and over 10 µg/mL in series [8]. The values for the MIC80 (against Cryptococcus neoformans; in series [10]; in the series with Candida albicans) were 3.12 µg/mL, 50 µg/mL and 25 µg/mL, respectively. In addition, the Activity entry in [3] is “Non-Toxic”. The Ratio IC50 in series [9] amounted to 0.83.
For the molecule `[Br-].c1ccc(C[n+]2ccc3c4c(nc5ccccc53)-c3ccccc3-c42)cc1`, the IC50 was found to be 4 µg/mL in the series with Pseudomonas aeruginosa; 5 µg/mL in the series with Staphylococcus aureus [1]; 2.13 µg/mL with Cryptococcus neoformans; 2.9 µg/mL in [2]; 1.2 µg/mL in [4]; 1.8 µg/mL in series [5]. For the same molecule, the IC50 in the series on Staphylococcus aureus [6] is 35 µg/mL; against DNA topoisomerase 1, 1.34 µM; in the series with Plasmodium falciparum, 0.0415 µg/mL; in series [7] it was 0.55 µg/mL; in series [8], 6 µg/mL. For the same molecule, the values for the MIC80 (against Cryptococcus neoformans; in series [10]) were 12.5 µg/mL and 10 µg/mL, respectively. Further, in [3], the Activity result is listed as “Non-Toxic”. The Ratio IC50 in series [9] turned out to be 0.96.

(Values after ChEMBL document CHEMBL3865847, “The synthesis and biological evaluation of alkyl and benzyl naphthyridinium analogs of eupolauridine as potential antimicrobial and cytotoxic agents” (Bioorg Med Chem, 2016).)
